Assays:
Type in all cases: functional
[1] = organism: Homo sapiens; test: (§1) Inhibition of the production of Interleukin-1-beta from human peripheral blood monocytes stimulated with lipopolysaccharide (LPS)
Method in brief: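 Drug in DMSO (1.0 μL) added, 60 min preincubation, then LPS (Salmonella typhimurium; 1.0 μg/mL stock, 20 μL/well). After 20 h, supernatant IL-1β by ELISA; MTT viability on cells.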

[2] = organism: Homo sapiens; test: Inhibition of the production of Interleukin-1-beta from human peripheral blood monocytes stimulated with lipopolysaccharide (LPS).
Method in brief: (§2)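 Human monocytes elutriated from whole blood, 2×10^6 cells/well in RPMI 1640 + 5% FBS. Drug in DMSO (1.0 μL) added, 60 min preincubation, then LPS (Salmonella typhimurium; 1.0 μg/mL stock, 20 μL/well). After 20 h, supernatant IL-1β by ELISA; MTT viability on cells.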

[3] = system: Mus musculus; test: In vivo activity expressed as percentage survival at 600 mg/kg in mouse septic shock model
Method in brief: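 Female C57Bl/6 mice (18–20 g), groups of 10, given LPS ip (E. coli 0127:B8, in 0.9% saline, 40 mg/kg). Compound in 0.25% methylcellulose (beadmilled 60 min) dosed orally by gavage 20 min later (0.1 mL/g), then every 4 h for 24 h; vehicle controls. Deaths recorded over 3 days; percent survival, χ² at p<0.05, mean of three experiments.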

[4] = organism: Homo sapiens; test: (§3) Inhibition of the production of Interleukin-1-beta from human peripheral blood monocytes stimulated with lipopolysaccharide (LPS) at 10 uM
[5] = organism: Homo sapiens; test: as §3; remark: listed apart in the source
Method in brief: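 Elutriated human monocytes in RPMI 1640 + 5% FBS, drug added in DMSO 60 min before LPS (Salmonella typhimurium). Tested at 10 μM, the highest concentration assayed. After 20 h, supernatant IL-1β measured by ELISA in duplicate; percent inhibition vs control; MTT viability checked.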

[6] = organism: Homo sapiens; test: as §1; method in brief: as §2; remark: listed apart in the source

## O=C(/C=C/c1ccccc1)c1ccccc1OCc1ccccc1
[1]
  IC50: 2230 nM

## COc1cc(OC)c(C(=O)/C=C/c2ccccc2)c(OC)c1
[2]
  IC50: 1250 nM

## COC(=O)c1ccccc1C(=O)/C=C/c1ccccc1
[3]
  survival at 600 mg/kg: 20%
[1]
  IC50: 1950 nM

## COc1cc(OC)c(C(=O)/C=C/c2cnccn2)c(OC)c1
[1]
  IC50: 693 nM

## O=C(/C=C/c1ccccc1)c1ccccc1NS(=O)(=O)C(F)(F)F
[1]
  IC50: 5850 nM

## COC(=O)c1ccc(C(=O)/C=C/c2ccccc2)cc1
[4]
  inhibition at 10 µM: 5%

## COc1cc(OC)c(C(=O)/C=C/c2cccc(C(=O)Nc3cccnc3)c2)c(OC)c1
[1]
  IC50: 1630 nM

## COc1cccc(/C=C/C(=O)c2c(OC)cc(OC)cc2OC)c1
[1]
  IC50: 1800 nM

## Cc1cc(C)c(C(=O)/C=C/c2ccccc2)c(C)c1
[1]
  IC50: 6500 nM

## COc1cc(C(=O)/C=C/c2ccc(N(C)C)cc2)cc(OC)c1OC
[5]
  inhibition at 10 µM: 0%

## COc1cc(OC)c(C(=O)/C=C/c2ccc(C(N)=O)cc2)c(OC)c1
[1]
  IC50: 1790 nM

## COC(=O)c1ccccc1C(=O)/C=C/c1ccc(C(=O)Nc2nccs2)cc1
[3]
  survival at 600 mg/kg: 30%
[1]
  IC50: 2030 nM

## CCOc1ccccc1C(=O)/C=C/c1ccncc1
[1]
  IC50: 1650 nM

## COc1cc(OC)c(C(=O)CCc2ccccc2)c(OC)c1
[5]
  inhibition at 10 µM: 0%

## COc1cc(OC)c(C(=O)/C=C/c2c(F)cccc2F)c(OC)c1
[1]
  IC50: 1290 nM

## COC(=O)c1cccc(/C=C/C(=O)c2c(OC)cc(OC)cc2OC)c1
[1]
  IC50: 1650 nM

## COc1cc(OC)c(C(/C=C/c2ccccc2)=N/O)c(OC)c1
[6]
  Inhibition: 34%

## CCOc1ccc(C(=O)/C=C/c2ccccc2)cc1
[4]
  inhibition at 10 µM: 15%

## COc1cc(OC)c(C(=O)/C=C/c2nccn2C)c(OC)c1
[1]
  IC50: 3800 nM

## COC(=O)c1ccc(/C=C/C(=O)c2c(OC)cc(OC)cc2OC)cc1
[1]
  IC50: 1930 nM

## COc1ccccc1C(=O)/C=C/c1ccccc1
[1]
  IC50: 2230 nM

## COc1ccc(C(=O)/C=C/c2ccccc2)cc1OC [3',4'-DIMETHOXYCHALCONE]
[4]
  inhibition at 10 µM: 44%

## O=C(/C=C/c1ccccc1)c1cccs1
[1]
  IC50: 5750 nM

## COc1cc(OC)c(C(=O)C=C(c2ccccc2)c2ccccc2)c(OC)c1
[4]
  inhibition at 10 µM: 0%

## COc1ccc(C(=O)/C=C/c2ccccc2)c(OC)c1OC
[1]
  IC50: 1710 nM

## COc1cc(OC)c(C(=O)/C=C/c2cccc(C(=O)Nc3nccs3)c2)c(OC)c1
[1]
  IC50: 503 nM

## COc1cc(OC)c(C(=O)/C=C/c2ccc(C(=O)Nc3nccs3)cc2)c(OC)c1
[3]
  survival at 600 mg/kg: 55%
[1]
  IC50: 355 nM

## O=C(O)c1ccccc1C(=O)/C=C/c1ccccc1
[4]
  inhibition at 10 µM: 37%

## COc1cc(OC)c(C(=O)/C=C/c2ccc(C(=O)N(C)c3nccs3)cc2)c(OC)c1
[1]
  IC50: 1010 nM

## COc1cccc(C(=O)/C=C/c2ccccc2)c1OC
[1]
  IC50: 1670 nM

## O=C(/C=C/c1ccccc1)c1ccccn1
[1]
  IC50: 6200 nM

## CCOc1ccccc1C(=O)/C=C/c1ccccc1
[1]
  IC50: 609 nM

## COc1cc(OC)c(C/C=C/c2ccccc2)c(OC)c1
[5]
  inhibition at 10 µM: 0%

## COc1cc(OC)c(C(=O)/C(C)=C/c2ccccc2)c(OC)c1
[1]
  IC50: 5170 nM

## CS(=O)(=O)Nc1ccccc1C(=O)/C=C/c1ccccc1
[5]
  inhibition at 10 µM: 0%

## COc1cc(OC)c(C(=O)/C=C(\C)c2ccccc2)c(OC)c1
[4]
  inhibition at 10 µM: 0%

## COc1cc(OC)c(C(=O)/C=C/c2cccc(C(=O)O)c2)c(OC)c1
[1]
  IC50: 6760 nM

## COc1ccc(C(=O)/C=C/c2ccccc2)cc1 [4'-METHOXYCHALCONE]
[4]
  inhibition at 10 µM: 29%

## COc1cccc(/C=C/C(=O)c2ccccc2)c1OC
[1]
  IC50: 2000 nM

## CN(C)C(=O)c1ccccc1C(=O)/C=C/c1ccccc1
[1]
  IC50: 5500 nM

## O=C(/C=C/c1ccccc1)c1c(Cl)cccc1Cl
[1]
  IC50: 1080 nM

## COc1cc(OC)c(C(=O)/C=C/c2ccc(C(=O)Nc3cccnc3)cc2)c(OC)c1
[3]
  survival at 600 mg/kg: 50%
[1]
  IC50: 793 nM

## COc1cc(OC)c(C(=O)NCc2ccccc2)c(OC)c1
[5]
  inhibition at 10 µM: 0%

## COc1cc(OC)c(C(=O)c2ccc(-c3ccccc3)cc2)c(OC)c1
[5]
  inhibition at 10 µM: 26%

## O=C(Nc1nccs1)c1ccc(/C=C/C(=O)c2ccccc2C(=O)O)cc1
[5]
  inhibition at 10 µM: 22%

## COc1cc(OC)c(NC(=O)/C=C/c2ccccc2)c(OC)c1
[5]
  inhibition at 10 µM: 0%

## O=C(/C=C/c1ccccc1)c1ccccc1Br
[1]
  IC50: 1660 nM

## COc1cc(OC)c(C(=O)/C=C/c2ccc(C(=O)Nc3ccccc3)cc2)c(OC)c1
[1]
  IC50: 803 nM

## COc1cc(OC)c(C(=O)/C=C/c2cccnc2)c(OC)c1
[1]
  IC50: 1330 nM

## O=C(/C=C/c1ccccc1)c1ccc([N+](=O)[O-])cc1
[4]
  inhibition at 10 µM: 0%

## COc1cc(OC)c(C(=O)/C=C/c2ccnc3ccccc23)c(OC)c1
[1]
  IC50: 311 nM

## COc1cc(OC)c(C(O)/C=C/c2ccccc2)c(OC)c1 (configuration not stated)
[1]
  IC50: 5400 nM

## O=C(/C=C/c1ccccc1)c1ccccc1 [CHALCONE]
[1]
  IC50: 6280 nM

## COc1cccc(OC)c1C(=O)/C=C/c1ccccc1
[1]
  IC50: 1150 nM

## COc1ccc(/C=C/C(=O)c2ccccc2)cc1OC
[1]
  IC50: 2330 nM

## COc1cc(C(=O)/C=C/c2ccccc2)cc(OC)c1OC
[1]
  IC50: 1840 nM

## COc1cc(OC)c(C(=O)/C=C/c2ccc(C(=O)O)cc2)c(OC)c1
[1]
  IC50: 6230 nM

## COc1cc(OC)c(C(=O)/C=C/c2ccncc2)c(OC)c1
[1]
  IC50: 592 nM

## COc1cc(OC)c(C(=O)/C=C/c2ccccn2)c(OC)c1
[1]
  IC50: 596 nM

## O=C(/C=C/c1ccccc1)c1c2ccccc2cc2ccccc12
[1]
  IC50: 1410 nM

## O=C(/C=C/c1ccccc1)c1ccccc1C(F)(F)F
[1]
  IC50: 748 nM

## COc1cc(OC)c(C(=O)/C=C/c2ccc(C(=O)N(C)C)cc2)c(OC)c1
[1]
  IC50: 2800 nM

## COc1cc(OC)c(C(=O)/C=C/c2cccc(C(=O)Nc3ccccc3)c2)c(OC)c1
[1]
  IC50: 577 nM

## O=C(/C=C/c1ccccc1)c1ccc(O)cc1 [4'-HYDROXYCHALCONE]
[1]
  IC50: 6130 nM

## O=C(/C=C/c1ccccc1)c1ccccc1[N+](=O)[O-]
[1]
  IC50: 1520 nM

## CN(C)c1ccccc1C(=O)/C=C/c1ccccc1
[1]
  IC50: 1770 nM

## O=C(/C=C/c1ccccc1)c1ccccc1O [2'-HYDROXYCHALCONE]
[1]
  IC50: 4300 nM

## CC(=O)Nc1ccccc1C(=O)/C=C/c1ccccc1
[1]
  IC50: 1730 nM

From ChEMBL document CHEMBL1126690, “2'-substituted chalcone derivatives as inhibitors of interleukin-1 biosynthesis” (J Med Chem, 1993)
